Assay results pooled from the literature.
Each line is one published result; the experiments were not run side by side.
Cell line: HCT-116
Read-out: cell growth or viability

Compound | method | time | IC50
O=C(O)c1nn(Cc2ccc(Cl)cc2Cl)c2ccccc12 | – | 48 h | 247 µM
COc1cc([C@@H]2c3cc4c(cc3[C@@H](O[C@@H]3O[C@@H]5CO[C@@H](C)O[C@H]5[C@H](O)[C@H]3O)[C@H]3COC(=O)[C@H]23)OCO4)cc(OC)c1O | SRB | 72 h | 2.4 µM
Cc1cc(NS(=O)(=O)c2ccc(NC(=O)/C(C#N)=C/c3ccc(N4CCCCC4)cc3)cc2)no1 | MTT | 48 h | 14.5 µM
CCc1ccc(N=C2C(=O)Nc3ccccc32)cc1 | MTT | 48 h | 64.7 µM
O=[N+]([O-])c1cc(I)c(O)c(C=NNc2ccc(C(F)(F)F)cc2)c1 | MTT | 24 h | 9.43 µM
O=C1C(=Nc2ccccc2Br)c2ccccc2N1Cc1ccccc1 | MTT | 48 h | 1.1 µM
O=[N+]([O-])c1ccc(O)c(C=NNc2ccc(Cl)cc2)c1 | MTT | 24 h | 11 µM
O=C1C(=Nc2ccc(Cl)cc2)c2ccccc2N1Cc1cccc(Cl)c1 | MTT | 48 h | 7.71 µM
CC(=O)OC[C@H]1O[C@@H](n2cc(Cn3c(C(C)=O)nc4ccccc43)nn2)[C@H](OC(C)=O)[C@@H](OC(C)=O)[C@H]1OC(C)=O | LDH | 48 h | 6.49 µM
COC(=O)c1ccc2c(c1)NC(=O)/C2=C(\Nc1ccc(N(C)C(=O)CN2CCN(C)CC2)cc1)c1ccccc1 | MTT | 24 h | 1.88 µM
O=C1/C(=C/c2ccc(O)cc2O)NC(=S)N1c1ccccc1 | MTT | – | 91.3 µg/mL
S=C(N/N=C/c1cccc2cc3ccccc3nc12)Nc1ccccc1 | MTT | 48 h | > 50 µM
CONC(=O)c1cccc2c1cc(C)n2-c1nc2c(c(NCc3ccccc3)n1)CCCN2 | ATP luminescence | 72 h | 0.7 µM
O=C1CS/C(=N\c2cc(C(F)(F)F)ccc2-c2nnc(N3C(=O)CS/C3=N\c3cccc(Cl)c3)s2)N1c1cccc(Cl)c1 | MTT | – | 57.1 µM
c1ccc(Cn2nc(-c3ncc(-c4ccccc4)s3)c3ccccc32)cc1 | – | 48 h | 50.6 µM
O=C(CCc1ccc(Cl)cc1)N1C(=O)C(=Nc2ccc(Cl)cc2Br)c2ccccc21 | MTT | 48 h | 23.2 µM
c1ccc(-c2cc(CNc3cccc4cccnc34)on2)cc1 | MTS | 72 h | > 100 µM
COc1cccc(-c2cc(NCc3ccc4c(c3)OCO4)nc(N)n2)c1 | – | 72 h | 0.347 µM
CCc1ccc(N=C2C(=O)N(Cc3ccccc3)c3ccccc32)cc1 | MTT | 48 h | 0.9 µM
COc1ccc2c(-c3ncc(-c4ccccc4)o3)nn(Cc3ccccc3)c2c1 | – | 48 h | 80.9 µM
COc1ccc(CNC(=O)Cn2cc(COc3ncnc4[nH]cnc34)nn2)cc1 | MTT | – | > 100 µM
O=C1CS/C(=N\c2cc(C(F)(F)F)ccc2-c2nnc(N3C(=O)CS/C3=N\c3ccc(-c4ccccc4)cc3)s2)N1c1ccc(-c2ccccc2)cc1 | MTT | – | 92.3 µM

Compound | method | time | IC50
CC(C)c1ccc(/C=C2\N=C(SCc3ccccc3)N(c3ccccc3)C2=O)cc1 | MTT | – | 72.9 µg/mL
COc1ccc(NC(=S)N/N=C/c2cccc3cc4ccccc4nc23)cc1 | MTT | 48 h | > 50 µM
O=C1C(=Nc2ccc(Cl)cc2)c2ccccc2N1Cc1ccc([N+](=O)[O-])cc1 | MTT | 48 h | 1.75 µM
C#CCn1c(C2CC(c3ccc(F)cc3)=NN2C(C)=O)nc2ccccc21 (centres unmarked) | LDH | 48 h | 6.85 µM
O=C(CSc1nc2ccccc2s1)N/N=C/c1ccc(OCC(=O)Nc2cccc([N+](=O)[O-])c2)cc1 | MTS | 72 h | 13.3 µM
COc1ccc(N(Cc2nc(-c3ccc(F)cc3)cs2)C(=O)CCCCCC(=O)NO)cc1 | MTT | 72 h | 3.2 µM
FC(F)(F)c1cc(OCc2cc(-c3ccc(Cl)cc3Cl)no2)c2ccccc2n1 | MTS | 72 h | > 100 µM
O=[N+]([O-])c1cc(I)c(O)c(C=NNc2ccccc2)c1 | MTT | 24 h | 6.34 µM
O=C1Nc2ccccc2C1=Nc1cccc(Cl)c1 | MTT | 48 h | > 100 µM
OCn1ccnc1 | MTT | 24 h | 10.7 µM
Cc1cc2c(C(N)=O)nccc2n1-c1nc2c(c(NCc3ccccc3)n1)CCCN2 | ATP luminescence | 72 h | 2.3 µM
O=C1CS/C(=N\c2cc(C(F)(F)F)ccc2-c2nnc(N3C(=O)CS/C3=N\c3ccc(F)cc3)s2)N1c1ccc(F)cc1 | MTT | – | 21.2 µM
Cc1cc2c(C(N)=O)cccc2n1-c1nc2c(c(NCc3ccccc3O)n1)CCCN2 | ATP luminescence | 72 h | 5 µM
c1ccc2c(c1)ncn2Cn1cncn1 | MTT | 24 h | 102 µM
O=C(C=Cc1ccc(OCCOc2ccc(C=CC(=O)c3cccs3)cc2)cc1)c1cccs1 | MTT | 48 h | 17.1 µM
Fc1ccc2c(-c3nnc(Cc4ccccc4)s3)nn(Cc3ccc(Cl)cc3Cl)c2c1 | – | 48 h | 85.1 µM
CC1(P2(=O)CCCCC2)CCCCC1 | MTT | 72 h | 69.3 µM
O=C1C(=Nc2ccccc2I)c2ccccc2N1Cc1ccc(Br)cc1 | MTT | 48 h | 1.33 µM
FC(F)(F)c1cc(OCc2cc(-c3ccccc3)no2)c2ccccc2n1 | MTS | 72 h | > 100 µM
O=C(C=Cc1cccs1)c1ccc(OCCOc2ccc(C(=O)C=Cc3cccs3)cc2)cc1 | MTT | 48 h | 18.1 µM
COc1ccc(N=C2SCC(=O)N2c2nnc(-c3ccc(C(F)(F)F)cc3N=C3SCC(=O)N3c3ccc(OC)cc3)s2)cc1 | MTT | – | 65.2 µM
COc1cc([C@@H]2c3cc4c(cc3[C@@H](O[C@@H]3O[C@@H]5CO[C@@H](C)O[C@H]5[C@H](O)[C@H]3O)[C@H]3COC(=O)[C@H]23)OCO4)cc(OC)c1O | MTS | 72 h | 0.59 µM
